In the EternaBench riboswitch data:

Test system: MS2 coat protein
Experiment: apparent Kd, MS2 coat protein; higher = weaker binding; RNA-MaP array; FMN 200 µM where present
Summary of the method: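 Apparent Kd: the median of filtered binding-curve fits from single clusters. Designs were transcribed on Illumina sequencing-chip clusters by stalled E. coli RNA polymerase and titrated with SNAP-549-labelled MS2 coat protein from 0.7 or 1.5 nM, doubling to 3 µM, in 100 mM Tris-HCl pH 7.5, 80 mM KCl, 4 mM MgCl2, BSA, DTT, yeast tRNA and Tween-20. Each series ran without and then with constant ligand, and green signal was normalised to red-channel RNA signal and control-cluster median Fmax.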

[1] = designed as: OFF switch for flavin mononucleotide, no ligand
[2] = ligand present: flavin mononucleotide, designed as: OFF switch for flavin mononucleotide
[3] = designed as: ON switch for flavin mononucleotide, no ligand
[4] = ligand present: flavin mononucleotide, designed as: ON switch for flavin mononucleotide

Row | Sequence | apparent Kd [1] | apparent Kd [2] | apparent Kd [3] | apparent Kd [4]
1 | CUAUGUUAGCAGGAUAUGCCAUUAUUCUUUUUCGCAGAAGGGCUUACAUGAGGAUCACCCAUGUUACAUUUCUU | 15 nM | 36.5 nM | – | –
2 | CUAUUGGCAGGAUAUGCUUUUUUUGACAUGAGGAUCACCCAUGUGAUGCAUUUUGGGUUUGCAGAAGGGCCUGAGU | 74.3 nM | 75.1 nM | – | –
3 | CUCAAACAUGAGGAUCACCCAUGUGUUGUCAUGGGAGGAUAUCCCAGUUCGUUGUAGUCGGGAGAAGGCCUAUGUC | – | – | 67.4 nM | 28.6 nM
4 | CUCAAACAUGAGGAUCACCCAUGUGUUGUCAUGGGAGGAUAUCUAAGUUCAUUGUAUUCAGGAGAAGGCCUAUGUC | – | – | 310 nM | 34.4 nM
5 | CUCAUGUGAGGAUAUAGUACUUCUUCUAUUAUUAUUGAGUACUAGAAGGCACAUGAGGAUCACCCAUGUAGUAC | 16 nM | 16.3 nM | – | –
6 | CUCAUGUGAGGAUAUCAGUAGUAAAAAAAAAAAAUUACUACUGAGAAGGCACAUGAGGAUCACCCAUGUGACUU | 34.8 nM | 30.6 nM | – | –
7 | CUCAUGUUAGGAUAUGCGCUCGACCUAGUGGUCGAGCUCUAGCAGAAGGAACAUGAGGAUCACCCAUGUUUGCA | 63.3 nM | 19.6 nM | – | –
8 | CUCCGGCGUGUAGGAUAUGGAUCCGAUUAGGAUCCAGAAGGACAUGAGGAUCACCCAUGUACAUGUAAACAGUCAUCACCGGAU | 8.57 nM | 37.2 nM | – | –
9 | CUCCUACAUGAGGAUCACCCAUGUCAGGAUAUCUCAGUGGCACCUAAAUUCGCCACCCAGAGAAGGGACGUGCA | 13.9 nM | 16.6 nM | – | –
10 | CUCGAGUCAAGGCUCGCGAGUACACAGGAUAUGAAAAGUCACAUGAGGAUCACCCAUGUCCAAAAUCAGAAGGGUGAGACUAAG | – | – | 764 nM | 222 nM
11 | CUCGAGUUAGGAUAUCGAACGUAACAAGCGGAAACUCCCGCCGAGAAGGAACAUGAGGAUCACCCAUGUGAAAC | 14.9 nM | 18.3 nM | – | –
12 | CUCGUGUAAGGAUAUGCGAGCCACGGAAAUAAAACGUGGAGGUAGAAGGUACAUGAGGAUCACCCAUGUAAAAC | 25.4 nM | 85.3 nM | – | –
13 | CUCGUGUCAGGAUAUCGAUGGCACCUCCGGGCGCCCGAACGCGAGAAGGGACAUGAGGAUCACCCAUGUAAAAC | 66.8 nM | 113 nM | – | –
14 | CUCGUGUGAGGAUAUUCGGGCGGGCUCGUUUGGGUUUGUUUGGAGAAGGUACAUGAGGAUCACCCAUGUGCUGG | 51 nM | 175 nM | – | –
15 | CUCUUGUCAGGAUAUGCUGCUCGUCACGAAAGUGAUGAGUAGCAGAAGGGACAUGAGGAUCACCCAUGUAAAUA | 53.7 nM | 17.5 nM | – | –
16 | CUGACCUGUGUCAGGAUAUCGUUUGCCAUUGUGACUGAGAAGGGACAUGAGGAUCACCCAUGUCGAGCGACGGG | 28.4 nM | 35.6 nM | – | –
17 | CUGAGCAAUGUAGGAUAUCGACUGGAUAACAGUCGAGAAGGACAUGAGGAUCACCCAUGUAAAUGAGUGAAUAAUAAAGCUCAG | 1070 nM | 331 nM | – | –
18 | CUGAGGAAGAGAGAGGAUAUCCAAAGGAAAACAUGAGGAUCACCCAUGUAAAAGGUAGGAAAUUGGGAGAAGGCUCAAGAGAGAG | – | – | 43.6 nM | 38.5 nM
19 | CUGAGGUCAGGAUAUGCAUGGCGGGACUUGCGUCGUGGCGUGCAGAAGGGACAUGAGGAUCACCCAUGUGGAGU | 165 nM | 287 nM | – | –
20 | CUGAUGUCAGGAUAUCGGUGGCUCACUUGUGUGUGCCAGACCGAGAAGGGACAUGAGGAUCACCCAUGUUUCUA | 21.1 nM | 93.4 nM | – | –
21 | CUGAUGUUAGGAUAUCAGGCGCCCGCCACUAGCAAGGCGCAUGAGAAGGGACAUGAGGAUCACCCAUGUAGUAA | 28.1 nM | 50 nM | – | –
22 | CUGCCGUAGGAGAAGGACGGCGGGUUAUUUUUGUACAUGAGGAUCACCCAUGUAGGAUAUCCUACGUCAGGCAACCUACUACAG | 7.26 nM | 10.2 nM | – | –
23 | CUGCGCUAGGAGAAGGGCUAGAGUGUGAUAUAUUUGCCCGCGAGCACAUGAGGAUCACCCAUGUAGCAGGAUAUCCAAGCCGAU | 8.03 nM | 16.5 nM | – | –
24 | CUGCGUCGUGUUAGGAUAUCCAGCGGUGCGCGCCAGGAGAAGGAACAUGAGGAUCACCCAUGUAAACCGAUGGC | 12.4 nM | 13.4 nM | – | –
25 | CUGGAUAGAGGAUAUUGUGCUGCUGACAUGAGGAUCACCCAUGUAUGUUAACUCGGCCGUCGAGAAGGCUAACAGG | 24.7 nM | 15.3 nM | – | –
26 | CUGGAUCACGCAGGAUAUUACAUGAGGAUCACCCAUGUCAGGACUGCAAUAUCGUCUCCUCGGUGUGAGAAGGGCGGAAUCAUU | 15 nM | 27 nM | – | –
27 | CUGGUGUCAGGAUAUGCAUAGCAGUGACCGGAACCCGGUCAGCAGAAGGGACAUGAGGAUCACCCAUGUUAAUA | 24.2 nM | 57.7 nM | – | –
28 | CUGGUGUGAGGAUAUCAAAGACCUCGGGAUAGUAGCGAGGAUGAGAAGGCACAUGAGGAUCACCCAUGUAACAA | 20.9 nM | 33.8 nM | – | –
